# Bioassay records (PubChem)
# Hits are enriched below; roughly 2.2% of the tested compounds scored in any of these assays.
# GalR3 antag = antagonists of human GalR3 | HEK293 GalR3-CNG cAMP membrane potential fluorescence; galR3 body fused to GalR1 C-terminus | AID 651719 | hit rate 0.44% among 360,000 | inhibition, % at 3 µM | O60755;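 active means inhibition above the screen-wide average plus 3 SD, cut at about 13% in these data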;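 further: forskolin and galanin both at EC90 stimulate the cells; cAMP rise reported by CNG channel membrane potential dye signal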
# SMARCA2 activ = SMARCA2 function activation, primary screen; hit rate 1% among 370,000; MG213 cells, MMTV-luciferase reporter, dexamethasone, overnight; activation, % at 9.1 µM; in the data active means activation above about 7.8%
# COUP-TFII inh = inhibitors of human COUP-TFII (NR2F2). P24468. HEK293T NGFI-A luciferase reporter, luminescence. inhibition, % at 8.6 µM. hit rate 0.7% among 370,000;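 active means inhibition above a per-plate cutoff, mean inhibition of test wells between control levels plus 3 SD, cut at about 38% in these data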;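 further: cells cotransfected with COUP-TFII expression vector driving the NGFI-A reporter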
# NR2E3 ag-1 = activates human photoreceptor nuclear receptor NR2E3; Q9Y5X4; GST-NR2E3/biotin-RetCOR TR-FRET, 1536-well; inhibition of corepressor binding, % at 4.78 µM; hit rate 0.12% among 320,000; AID 2300;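 active means percent inhibition above the cutoff of mean plus 3 SD of all tested compounds, set per screening campaign, cut at about 20% in these data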
# Target sequence (Q9Y5X4 whole entry, looked up): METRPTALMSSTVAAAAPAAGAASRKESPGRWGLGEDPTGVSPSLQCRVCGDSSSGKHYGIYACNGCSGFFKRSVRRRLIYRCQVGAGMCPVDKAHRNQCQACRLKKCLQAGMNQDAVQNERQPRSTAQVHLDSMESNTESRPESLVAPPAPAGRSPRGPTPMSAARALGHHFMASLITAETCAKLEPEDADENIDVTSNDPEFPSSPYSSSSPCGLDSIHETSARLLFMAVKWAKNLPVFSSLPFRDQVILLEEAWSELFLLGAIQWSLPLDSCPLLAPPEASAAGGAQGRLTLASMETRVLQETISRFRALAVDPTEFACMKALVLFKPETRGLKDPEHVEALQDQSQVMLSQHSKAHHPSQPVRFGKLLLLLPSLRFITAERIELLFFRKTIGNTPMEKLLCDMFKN
#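 Material: NR2E3–RetCOR corepressor complex | Quantity: 1.35 nM GST-tagged NR2E3 final | Schedule: 5 h at 4 °C | Replication: Singlicate compound wells | Reagent: RetCOR corepressor, biotinylated, 7 nM | Controls: Biotin wells as high control, 0.6% DMSO wells as low control | Signal: TR-FRET, Eu(K)-anti-GST donor, streptavidin-D2 acceptor, ex 340, em 617/671 nm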
# NR2E3 ag-2 = activates human NR2E3 receptor; CHO-S Gal4-NCOR/VP16-NR2E3 two-hybrid, luciferase; inhibition of corepressor binding, % at 3.98 µM; hit rate 0.35% among 360,000; AID 602229;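 active means inhibition above the mean of all tested compounds plus 3 SD, cut at about 70% in these data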;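 further: higher means lower luciferase signal from less NR2E3 corepressor binding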
# VP16 Luc counter = inhibits VP16 reporter, flagging COUP-TFII antagonist hits; shares compounds with COUP-TFII inh; HEK293 Gal4-VP16 luciferase reporter, luminescence; inhibition, % at 8.5 µM; hit rate 25% among 2,500; in the data active means inhibition above about 13%
# COUP-TFII conf = confirmation of human COUP-TFII (NR2F2) inhibitors; hit rate 45% among 2,500; HEK293 NGFI-A luciferase reporter, luminescence; inhibition, % at 8.5 µM; shares compounds with COUP-TFII inh;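 active means mean inhibition over three repeats above a set limit taken from the earlier primary screen, cut at about 38% in these data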
# A number is an active result; . = inactive; / = not tested or not shown.
SMILES,GalR3 antag,SMARCA2 activ,COUP-TFII inh,NR2E3 ag-1,NR2E3 ag-2,VP16 Luc counter,COUP-TFII conf
O=C(O)CSCC(=O)N1CCN(c2ccnc3cc(Cl)ccc23)CC1,/,/,/,.,.,/,/
COCCn1nnnc1C(c1cccs1)N1CCN(c2nc3ccccc3s2)CC1 (stereo not drawn),.,.,.,.,.,/,/
CC(C)N(Cc1nccn1C)C(=O)c1cc(COc2ccc3ncccc3c2)on1,.,.,40.1,.,.,.,.
CCOC(=O)[C@@]12CCCC=C1N(CCc1ccc(Cl)cc1)C(=O)[C@H]2CC(=O)N1CCCC1,/,.,44,/,/,.,40
CCN(CC)S(=O)(=O)c1cccc(NC(=O)c2ccc(Br)cc2)c1,.,.,39,.,.,.,.
CN(C)c1ccc(CC(=O)N2CCCCC2c2cc(C(=O)Nc3ccccc3Cl)no2)cc1 (stereo not drawn),.,.,47.5,/,.,.,.
Cc1ccc(NC(=S)NNC(=O)c2cnccn2)cc1,/,.,.,/,/,/,/
Cc1ccc(C)c(N2CCN(C(=O)C3CCN(S(=O)(=O)c4c(C)noc4C)CC3)CC2)c1,.,.,53,.,.,.,.
CCOC(=O)C1CCN(C(c2cccnc2)c2c(NC(=O)c3ccco3)sc(C)c2C)CC1 (stereo not drawn),.,.,70,.,.,.,39
COc1cc(CC(=O)Nc2cccc(SC)c2)cc(OC)c1OC,.,.,37.4,.,.,.,.
CC(Oc1ccc(Br)cc1Cl)C(=O)Nc1ccncc1 (stereo not drawn),.,.,45,.,.,.,.
CCN(CC)S(=O)(=O)c1cccc(C(=O)Nc2ccc(C#N)cc2)c1,.,.,55,.,.,.,40
CCCCCc1ccc(NC(=O)OCCCN2CCC3(CCC(c4ccccc4)CC3)C2=O)cc1 (stereo not drawn),/,.,.,/,/,/,/
Cc1cccc(Oc2ccc(NC(=O)c3ccccc3C(=O)O)cc2)c1C,.,.,.,.,.,/,/
CC(C)Oc1cccc(-c2n[nH]c(=S)n2N=Cc2cccc([N+](=O)[O-])c2)c1,/,.,.,/,/,/,/
O=C(c1ccco1)N1CCCC(c2nc(-c3ccc(S(=O)(=O)NCc4ccccc4)cc3)no2)C1 (stereo not drawn),.,.,51,.,.,.,.
Cc1nnc(SCC(=O)N2CCC(c3noc4ccc(F)cc34)CC2)s1,.,.,49,.,.,.,.
Cc1[nH]c(=O)c(C#N)cc1-c1csc(-c2ccccc2)n1,.,.,.,.,.,/,/
CCOC(=O)/C=C1\CN(Cc2cc(OC)c(OC)c(OC)c2)S(=O)(=O)c2ccc(C(F)(F)F)cc21,.,.,48,.,.,.,.
Cc1onc(-c2c(F)cccc2Cl)c1C(=O)NC1CCCCCC1,.,.,.,.,.,/,/
C=CC(=O)N1C/C(=C/c2ccc(Cl)cc2)C(=O)/C(=C\c2ccc(Cl)cc2)C1,.,.,90.0,/,.,85.4,101.5
CCCCN(CCCC)S(=O)(=O)c1ccc(C(=O)Nc2nnc(CSC)o2)cc1,.,.,.,.,.,/,/
CC(C)(N[C@@H](Cc1c[nH]c2ccccc12)C(=O)NCCCc1ccccc1)C(=O)NCc1ccccc1,/,/,.,/,/,/,/
O=C(COC(=O)c1ccc[nH]c1=O)Nc1ccc(S(=O)(=O)N2CCCC2)cc1,.,.,.,.,.,/,/
COc1ccc(-c2csc(NC(=O)C3CCN(C(=O)c4ccc(F)cc4)CC3)n2)cc1OC,.,.,55.1,.,.,.,.
SMILES,GalR3 antag,SMARCA2 activ,COUP-TFII inh,NR2E3 ag-1,NR2E3 ag-2,VP16 Luc counter,COUP-TFII conf
C[C@H]1/C=C/CC(=O)N[C@@H](c2ccccc2)[C@@H](C)/C=C/CC(=O)N[C@H]1c1ccccc1,/,.,.,/,/,/,/
CCC(NC(=O)c1ccc2c(c1)c(C)c(C)n2Cc1ccc(-c2ccccc2C#N)cc1)c1ccccc1 (stereo not drawn),/,.,.,/,/,/,/
COc1ccc(S[C@]2(C(=O)NC(C)C)CC(=O)N[C@@H]2c2ccc(OC)cc2)cc1,/,.,.,/,/,/,/
COc1ccc2cc3cc(C(=O)Nc4cc(OC)c(OC)c(OC)c4)oc3nc2c1,.,.,50,.,.,.,.
O=C(/C=C/c1cccs1)Nc1ccc(N2CCOCC2)c(S(=O)(=O)Nc2ccccc2Cl)c1,.,.,.,.,.,/,/
Cc1c(C(=O)NCc2ccc(C(F)(F)F)cc2)sc(=O)n1Cc1ccc(S(=O)(=O)N(C)C)cc1,.,.,42,/,.,.,.
O=C(NCc1ccc(F)cc1)c1cccc2c1C(=O)c1ccc(Cl)cc1S2(=O)=O,.,.,.,/,/,/,/
CN(C)C(CNC(=O)c1cc(S(=O)(=O)N(C)c2ccccc2)ccc1Cl)c1cccs1 (stereo not drawn),.,.,41,.,.,.,.
CCOC(=O)N1CCN(C(=O)C[C@H]2C[C@@]3(C(=O)OCC)CCCC4=C3N(CCC4)C2=O)CC1,/,.,.,/,/,/,/
